Consider seven compounds from ChEMBL document CHEMBL1144710, “epigenetic multiple ligands: mixed histone/protein methyltransferase, acetyltransferase, and class III deacetylase (sirtuin) inhibitors” (J Med Chem, 2008).

pIC50: −log10 of the molar value. Active and inactive are the calls of the source. Unless noted, no cut-off for these calls is given here.

In assay [1] the target is T1, Histone-lysine N-methyltransferase SETD7 (Homo sapiens) (UniProt Q8WTS6).
T1 sequence (whole entry): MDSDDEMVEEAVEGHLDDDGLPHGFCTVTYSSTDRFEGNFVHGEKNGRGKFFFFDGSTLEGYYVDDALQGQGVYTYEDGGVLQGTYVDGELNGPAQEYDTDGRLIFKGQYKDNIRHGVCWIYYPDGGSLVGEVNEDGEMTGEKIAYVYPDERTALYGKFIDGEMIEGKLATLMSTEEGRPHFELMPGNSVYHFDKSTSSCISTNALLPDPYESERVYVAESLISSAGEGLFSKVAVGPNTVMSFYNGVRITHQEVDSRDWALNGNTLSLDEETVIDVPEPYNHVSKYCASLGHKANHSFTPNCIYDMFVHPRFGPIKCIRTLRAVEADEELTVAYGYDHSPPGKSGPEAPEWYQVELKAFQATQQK
Briefly: Inhibition of human recombinant SET7 assessed as histone H3 protein methylation at 100 uM. In short, it runs like this:
(§1)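 Recombinant enzymes (0.2 µg) with substrate (0.5 µg: Npl3p for PRMT1, PABP1 for CARM1, histone H3 for SET7), 0.5 µM [3H]AdoMet and 100 µM compound in PBS pH 7.4 with 3.3% v/v DMSO, 90 min at 30 °C. Products separated by 10% SDS-PAGE, transferred to PVDF, detected by fluorography on film overnight.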

The test system of assay [2] is U-937. Briefly: Cell cycle arrest in human U937 cells assessed as accumulation at S/G2 phase at 25 uM after 30 hrs. Format: functional, cell-based. In short, it runs like this: (§2)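 U937 cells in RPMI with 10% fetal calf serum, HEPES and glutamine, kept at 200000 cells/mL; treated at 25 µM for 30 h, then the distribution across cell cycle phases was analysed.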
Assay [3] addresses RmtA (Emericella nidulans, UniProt Q5VLE3). Briefly: Inhibition of Aspergillus nidulans RmtA. In short, it runs like this: (§3)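 Enzyme was GST-RmtA fusion expressed in E. coli BL21 and glutathione-affinity purified (500 ng), preincubated with compound for 15 min at room temperature. Then 20 µg chicken erythrocyte core histones and 0.55 µCi [3H]AdoMet were added, 30 min at 30 °C. Stopped with 25% TCA, filtered, counted by liquid scintillation.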

Assay [4] has as its system U-937. Briefly: Inhibition of histone H3R17 methylation in human U937 cells at 50 uM after 24 hrs. The assay is classed as functional, cell-based. The method in brief: (§4)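 U937 cells treated at 50 µM for 24 h. Histones extracted with Triton buffer, then 0.2 M HCl overnight at 4 °C. 3–10 µg run on 15% SDS-PAGE and immunoblotted with anti-monomethyl-H3K4, monomethyl-H4R3 or dimethyl-H3R17 (1:500, overnight 4 °C), ECL detection. Loading controls: total H4 (H3K4), Ponceau Red (Arg marks).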

For assay [5], the target named is Protein arginine N-methyltransferase 1 (Homo sapiens) (UniProt Q99873). Briefly: Inhibition of human recombinant PRMT1 assessed as nuclear ribonucleoprotein Npl3p methylation at 100 uM. The method in brief:
as §1

Assay [6] relates to U-937. Briefly: Inhibition of histone H4R3 methylation in human U937 cells at 50 uM after 24 hrs. Format: functional, cell-based. In short, it runs like this: as §4
Assay [7] has as its system U-937. Briefly: Induction of apoptosis in human U937 cells at 25 uM after 30 hrs. Format: functional. In short, it runs like this:
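Apoptosis read as caspase 3 activation by FACS, in U937 cells (RPMI, 10% fetal calf serum, 200000 cells/mL) exposed to 25 µM for 30 h.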

Assay [8] concerns U-937. Kind of assay: Inhibition of human p300/CBP in U937 cells at 50 uM assessed as histone H3 acetylation. Format: cell-based. In short, it runs like this: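 Source was U937 nuclear extract (10 µg per assay) as p300/CBP HAT, with histone H3 substrate and compound at 50 µM or DMSO control for 90 min. Acetyl-H3 detected by indirect ELISA, quantified against acetylated H3 peptide standard curves, […].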

In assay [9] the test system is U-937. Briefly: Induction of granulocytic differentiation in human U937 cells assessed as CD11c expression at 5 uM after 30 hrs. Format: functional. The method in brief:
(§5)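 U937 cells treated for 30 h, then stained with PE-conjugated CD11c (PE mouse IgG1 as control) for 30 min at 4 °C in the dark and resuspended in PBS with PI (0.25 µg/mL). Read-out is percent CD11c-positive/PI-negative cells, with dead PI-positive cells excluded. Coloured compounds limited the top dose to 5 µM or lower.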

Assay [10] addresses T2, NAD-dependent protein deacetylase sirtuin-1 (Homo sapiens) (UniProt Q96EB6).
T2 sequence (whole entry): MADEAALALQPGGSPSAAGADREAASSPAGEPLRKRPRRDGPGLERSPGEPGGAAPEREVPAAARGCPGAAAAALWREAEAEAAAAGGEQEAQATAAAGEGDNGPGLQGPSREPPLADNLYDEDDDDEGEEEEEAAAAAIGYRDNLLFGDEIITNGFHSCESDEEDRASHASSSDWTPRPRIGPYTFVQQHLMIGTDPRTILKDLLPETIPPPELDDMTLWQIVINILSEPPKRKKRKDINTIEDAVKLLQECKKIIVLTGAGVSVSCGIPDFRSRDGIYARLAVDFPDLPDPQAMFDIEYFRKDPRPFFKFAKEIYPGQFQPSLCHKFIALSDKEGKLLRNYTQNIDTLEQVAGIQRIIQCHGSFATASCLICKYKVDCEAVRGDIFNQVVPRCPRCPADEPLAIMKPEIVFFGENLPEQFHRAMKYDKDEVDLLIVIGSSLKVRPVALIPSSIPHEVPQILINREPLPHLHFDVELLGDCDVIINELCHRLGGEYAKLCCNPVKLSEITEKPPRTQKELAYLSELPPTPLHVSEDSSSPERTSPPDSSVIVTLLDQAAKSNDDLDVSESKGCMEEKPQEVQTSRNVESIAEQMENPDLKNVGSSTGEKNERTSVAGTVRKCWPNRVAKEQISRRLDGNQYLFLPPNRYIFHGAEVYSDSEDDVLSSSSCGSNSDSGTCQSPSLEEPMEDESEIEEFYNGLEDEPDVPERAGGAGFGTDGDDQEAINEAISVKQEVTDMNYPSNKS
Briefly: Inhibition of human SIRT1 at 25 uM. The method in brief: (§6)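 Fluorescent two-stage assay. SIRT1 (1 U/well) or SIRT2 (5 U/well) with Fluor de Lys-SIRT1/2 substrate, NAD+ and compound at 25 µM, 37 °C for 2 h. Developer II containing nicotinamide then stopped the reaction and generated signal, read at ex 360/em 460 nm.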

The target of assay [11] is Protein arginine N-methyltransferase 1 (Homo sapiens) (UniProt Q99873). Briefly: Inhibition of human recombinant PRMT1 assessed as histone H4 methylation at 50 uM.
In assay [12] the target is T3, NAD-dependent protein deacetylase sirtuin-2 (Homo sapiens) (UniProt Q8IXJ6).
T3 sequence (whole entry): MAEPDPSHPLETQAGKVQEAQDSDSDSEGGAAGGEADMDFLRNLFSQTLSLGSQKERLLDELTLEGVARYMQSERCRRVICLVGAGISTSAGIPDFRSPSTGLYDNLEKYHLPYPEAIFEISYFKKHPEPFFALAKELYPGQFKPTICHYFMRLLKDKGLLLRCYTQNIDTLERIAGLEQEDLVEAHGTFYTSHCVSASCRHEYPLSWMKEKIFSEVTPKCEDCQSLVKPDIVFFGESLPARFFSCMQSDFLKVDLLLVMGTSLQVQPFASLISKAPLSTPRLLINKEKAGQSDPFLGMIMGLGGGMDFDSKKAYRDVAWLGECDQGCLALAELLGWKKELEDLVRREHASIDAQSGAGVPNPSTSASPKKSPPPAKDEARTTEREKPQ
Briefly: Inhibition of human SIRT2 at 25 uM. The method in brief:
as §6

For assay [13], the target named is T4, Histone-arginine methyltransferase CARM1 (Homo sapiens) (UniProt Q86X55).
T4 sequence (whole entry): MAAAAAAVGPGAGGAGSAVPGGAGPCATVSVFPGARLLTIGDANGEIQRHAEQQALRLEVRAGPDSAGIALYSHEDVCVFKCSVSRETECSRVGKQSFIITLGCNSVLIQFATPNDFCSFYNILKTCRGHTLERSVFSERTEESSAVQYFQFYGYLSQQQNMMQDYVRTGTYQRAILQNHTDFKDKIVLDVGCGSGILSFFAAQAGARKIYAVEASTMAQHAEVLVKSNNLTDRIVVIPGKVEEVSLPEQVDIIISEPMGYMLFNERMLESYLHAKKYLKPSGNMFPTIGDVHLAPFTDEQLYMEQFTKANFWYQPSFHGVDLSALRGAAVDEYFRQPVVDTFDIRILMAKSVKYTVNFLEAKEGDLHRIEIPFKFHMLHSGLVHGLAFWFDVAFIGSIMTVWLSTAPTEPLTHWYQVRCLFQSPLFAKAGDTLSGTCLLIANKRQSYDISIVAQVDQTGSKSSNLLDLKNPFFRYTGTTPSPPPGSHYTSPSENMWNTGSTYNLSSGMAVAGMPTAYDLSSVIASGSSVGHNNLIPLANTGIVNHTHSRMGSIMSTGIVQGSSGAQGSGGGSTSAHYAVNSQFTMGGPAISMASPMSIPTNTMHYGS
Briefly: Inhibition of human recombinant CARM1 assessed as poly(A) binding protein 1 methylation at 100 uM. In short, it runs like this:
as §1

Assay [14] concerns U-937. Briefly: Inhibition of histone H3K4 methylation in human U937 cells at 50 uM after 24 hrs. Format: functional, cell-based. The method in brief:
as §4

Assay [15] has as its target RmtA (Emericella nidulans) (UniProt Q5VLE3). Kind of assay: Inhibition of Aspergillus nidulans RmtA at 88.5 uM. The method in brief: as §3
For assay [16] the target is unchanged. Briefly: Inhibition of Aspergillus nidulans RmtA at 70.4 uM. In short, it runs like this: as §3
Assay [17] deals with U-937. Kind of assay: Induction of cell cycle arrest in human U937 cells at 25 uM after 30 hrs. Format: functional, cell-based. The method in brief: as §2
Assay [18] has as its system U-937. Kind of assay: Induction of granulocytic differentiation in human U937 cells assessed as CD11c expression at 25 uM after 30 hrs. Format: functional. The method in brief: as §5
The target in assay [19] is RmtA (Emericella nidulans) (UniProt Q5VLE3). Briefly: Inhibition of Aspergillus nidulans RmtA at 91.8 uM. In short, it runs like this: as §3
Assay [20] concerns U-937. Briefly: Induction of granulocytic differentiation in human U937 cells assessed as CD11c expression at 1 uM after 30 hrs. Format: functional. The method in brief: as §5
Assay [21] relates to U-937. Kind of assay: Cell cycle arrest in human U937 cells assessed as accumulation at G1/G2 phase at 25 uM after 30 hrs. Format: functional, cell-based. The method in brief: as §2
In assay [22] the target is RmtA (Emericella nidulans) (UniProt Q5VLE3). Briefly: Inhibition of Aspergillus nidulans RmtA at 84.6 uM. The method in brief: as §3

Sequence of RmtA (Emericella nidulans) (Q5VLE3 as listed by the source): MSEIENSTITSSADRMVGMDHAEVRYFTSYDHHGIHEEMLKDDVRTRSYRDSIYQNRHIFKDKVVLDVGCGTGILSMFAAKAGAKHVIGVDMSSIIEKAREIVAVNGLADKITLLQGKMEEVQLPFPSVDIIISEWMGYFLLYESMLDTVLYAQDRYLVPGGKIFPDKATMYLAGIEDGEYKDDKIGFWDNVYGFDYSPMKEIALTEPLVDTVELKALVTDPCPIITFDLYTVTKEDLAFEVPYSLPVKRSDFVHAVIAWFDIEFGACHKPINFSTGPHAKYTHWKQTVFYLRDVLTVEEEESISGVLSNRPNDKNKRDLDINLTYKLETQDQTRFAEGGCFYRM
Sequence of Protein arginine N-methyltransferase 1 (Homo sapiens) (Q99873 whole entry, looked up): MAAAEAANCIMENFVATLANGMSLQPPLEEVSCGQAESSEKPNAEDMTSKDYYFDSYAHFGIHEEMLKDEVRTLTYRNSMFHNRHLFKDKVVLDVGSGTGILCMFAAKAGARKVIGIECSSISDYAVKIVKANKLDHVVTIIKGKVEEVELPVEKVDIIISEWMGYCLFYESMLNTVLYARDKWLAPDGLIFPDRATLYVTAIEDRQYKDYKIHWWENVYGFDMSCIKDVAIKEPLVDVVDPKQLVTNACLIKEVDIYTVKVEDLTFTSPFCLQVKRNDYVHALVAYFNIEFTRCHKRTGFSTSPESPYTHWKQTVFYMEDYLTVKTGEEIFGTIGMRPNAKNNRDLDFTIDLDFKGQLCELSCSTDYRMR
Sequence of RmtA (Q5VLE3 whole entry, the tested form may be a part): as the sequence (Q5VLE3 as listed by the source) above

For `O=C1/C(=C/c2cc(Br)c(O)c(Br)c2)CSC/C1=C\c1cc(Br)c(O)c(Br)c1`, the result in assay [1], in assay [2], in assay [4], in [5], in assay [6] and in assay [13] was Active. Also, the result in assay [14] was Active. Also, the pIC50 (usually −log10 of the IC50, conventionally taken in molar units) in assay [3] is 4.35. Also, the Activity in [7] was determined as 40.7%; in assay [9], 9.1%. Besides, the inhibition (usually the change of the read-out against control, counted positive when it falls) came to 69% in assay [8], 54% in assay [10], 73% in assay [11] and 59% in assay [12].
In the case of `O=C1/C(=C/c2ccc(O)c(Br)c2)CSC/C1=C\c1ccc(O)c(Br)c1`, the result in [1] and in assay [5] was inactive. For the same compound, the outcome in assay [4], in assay [6], in [13] and in assay [14] was Active. The compound also gave an inhibition in [15] of 0%.
As to `O=C(Nc1cc(Br)c(O)c(Br)c1)c1ccc(C(=O)Nc2cc(Br)c(O)c(Br)c2)cc1`, in assay [16], the inhibition stood at 0%. The result in [4] and in assay [6] was Active.
Regarding `COc1cc(/C=C/C(=O)CC(=O)/C=C/c2ccc(O)c(OC)c2)ccc1O` [CURCUMIN], the result in assay [17] was inactive. In addition, the Activity is given as 25% in assay [18], 8.5% in [7] and 25.3% in assay [9].
In assay [19], `CC(C)(C(=O)/C=C/c1ccc(O)c(Br)c1)C(=O)/C=C/c1ccc(O)c(Br)c1` registered an inhibition of 0%. Moreover, the outcome in [4] and in assay [6] was Active.
Regarding `O=C(/C=C/c1cc(Br)c(O)c(Br)c1)c1cccc(C(=O)/C=C/c2cc(Br)c(O)c(Br)c2)c1`, the outcome in assay [1], in assay [21], in assay [4], in [5], in [6] and in assay [13] was Active. In assay [14], the result was Active. Moreover, the Activity in assay [20] was found to be 38.8%; in assay [7] it was 42.6%. The pIC50 in assay [3] was 5.00. Also, the inhibition was 83% in assay [8], 73% in assay [10], 60% in assay [11] and 48% in assay [12].
Take `CN1C2CCC1/C(=C\c1ccc(O)c(Br)c1)C(=O)/C2=C/c1ccc(O)c(Br)c1`: the result in assay [4], in [6] and in [14] was Active. In addition, the inhibition in assay [22] was 0%.
